Activity data for 2 compounds are collected here from ChEMBL document CHEMBL4033780, “Lipidated Brartemicin Analogues Are Potent Th1-Stimulating Vaccine Adjuvants” (J Med Chem, 2018).

Data set [1] addresses T1, C-type lectin domain family 4 member E (Mus musculus) (UniProt Q9R0Q8).
T1 sequence (whole entry): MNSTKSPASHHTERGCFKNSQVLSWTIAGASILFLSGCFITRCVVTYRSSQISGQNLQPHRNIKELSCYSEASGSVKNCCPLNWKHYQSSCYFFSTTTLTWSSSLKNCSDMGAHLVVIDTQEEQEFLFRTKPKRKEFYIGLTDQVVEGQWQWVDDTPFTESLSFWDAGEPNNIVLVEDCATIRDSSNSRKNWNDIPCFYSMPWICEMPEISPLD
The experiment in a line: Agonist activity at mincle in wild type C57BL/6 mouse GM-CSF derived BMDM assessed as increase in IL-1beta release at 0.1 to 1 nmol after 24 hrs by sandwich ELISA. The essentials:
(§1)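 Wild-type or Mincle−/− C57BL/6 bone marrow was cultured 8 days with GM-CSF 50 ng/mL in complete RPMI. Macrophages were detached with Acutase and seeded on ligand-coated plates (0.1 or 1 nmol/well); LPS 100 ng/mL was used as comparator. Supernatant was taken at 24 h and TNF, IL-6, IL-1β and MIP-2 measured by sandwich ELISA. Representative of three experiments in triplicate (±SD).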
Background: An ELISA detects its analyte on a solid surface through an enzyme-linked reagent.

In data set [2] the target is T1, C-type lectin domain family 4 member E (Mus musculus). The experiment in a line: Agonist activity at mouse mincle coupled with FcRgamma expressed in 2B4-NFAT-GFP reporter cells at higher concentration after 18 hrs by flow cytometric analysis. The class given is cell-based. The essentials:
(§2)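 2B4 NFAT-GFP reporter cells expressing mouse or human Mincle plus FcRγ were placed on plates coated with ligand at 0.01, 0.1 or 1 nmol/well; cells expressing FcRγ only served as negative control. Ligand was coated from isopropanol, 0.05 mM, and solvent evaporated. After 18 h, cells were harvested, stained with propidium iodide and GFP read by flow cytometry. Mean of three experiments in duplicate (±SEM).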
On the technique in general: Flow cytometry measures light scatter and fluorescence of single cells or particles in a stream.

The target is the same in data set [3]. Description: Binding affinity to recombinant mouse mincle extracellular domain fused with human IgG Fc expressed in HEK293T cells at 0.1 nmol by ELISA. The note with it: HEK-293T. Type of data set: cell-based.
In data set [4] the test system is BMDM. Description: Immunostimulatory activity in mincle-/- C57BL/6 mouse GM-CSF derived BMDM assessed as increase in TNF release at […] after 24 hrs by sandwich ELISA method. Type of data set: functional, cell-based. The essentials:
as §1

Data set [5] deals with T2, C-type lectin domain family 4 member E (Homo sapiens) (UniProt Q9ULY5).
T2 sequence (whole entry): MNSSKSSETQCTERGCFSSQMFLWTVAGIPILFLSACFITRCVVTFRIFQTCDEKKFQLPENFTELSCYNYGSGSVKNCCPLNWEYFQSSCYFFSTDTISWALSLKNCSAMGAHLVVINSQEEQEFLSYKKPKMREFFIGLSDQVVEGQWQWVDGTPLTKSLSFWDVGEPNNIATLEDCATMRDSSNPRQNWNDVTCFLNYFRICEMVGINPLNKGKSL
The experiment in a line: Agonist activity at human mincle coupled with FcRgamma expressed in 2B4-NFAT-GFP reporter cells at higher concentration after 18 hrs by flow cytometric analysis. The class given is cell-based. The procedure, abridged:
as §2

The target of data set [6] is T1, C-type lectin domain family 4 member E (Mus musculus). The experiment in a line: Agonist activity at mincle in wild type C57BL/6 mouse GM-CSF derived BMDM assessed as increase in MIP2 release at 0.1 to 1 nmol after 24 hrs by sandwich ELISA. The procedure, abridged:
as §1

Data set [7] shares this target. Description: Agonist activity at mincle in wild type C57BL/6 mouse GM-CSF derived BMDM assessed as increase in TNF release at 0.1 to 1 nmol after 24 hrs by sandwich ELISA. The essentials:
as §1

Data set [8] deals with T2, C-type lectin domain family 4 member E (Homo sapiens). The experiment in a line: Binding affinity to recombinant human mincle extracellular domain fused with human IgG Fc expressed in HEK293T cells at 0.1 nmol by ELISA. The class given is cell-based. The note with it: HEK-293T.
Data set [9] in a line: Toxicity in Atlantic horseshoe crab blood limulus amebocyte lysate by chromogenic endotoxin test. The settings on record: limulus polyphemus. The procedure, abridged: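 Endotoxin was measured by chromogenic Limulus amebocyte lysate assay at a sensitivity of ≤0.1 EU/mL.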
Data set [10] deals with T1, C-type lectin domain family 4 member E (Mus musculus). Description: Agonist activity at mincle in wild type C57BL/6 mouse GM-CSF derived BMDM assessed as increase in IL-6 release at 0.1 to 1 nmol after 24 hrs by sandwich ELISA. The essentials: as §1
In data set [11] the test system is BMDM. The experiment in a line: Immunostimulatory activity in mincle-/- C57BL/6 mouse GM-CSF derived BMDM assessed as increase in IL-1beta release at […] after 24 hrs by sandwich ELISA method. The class given is functional, cell-based. The procedure, abridged:
as §1

The subject of data set [12] is BMDM. The experiment in a line: Immunostimulatory activity in mincle-/- C57BL/6 mouse GM-CSF derived BMDM assessed as increase in IL-6 release at […] after 24 hrs by sandwich ELISA method. Type of data set: functional, cell-based. The essentials:
as §1

For data set [13], the system named is BMDM. The experiment in a line: Immunostimulatory activity in mincle-/- C57BL/6 mouse GM-CSF derived BMDM assessed as increase in MIP2 release at […] after 24 hrs by sandwich ELISA method. The class given is functional, cell-based. The essentials:
as §1

For data set [14], the species on record is Mus musculus. Description: Adjuvant activity in immunized C57BL/6 mouse assessed as increase in OVA-specific IgG production in serum at 0.3 umol treated with ovalbumin for 7 days followed by stimulation with OVA for 7 days and restimulation with OVA measured 24 to 48 hrs post OVA challenge. Type of data set: functional. The essentials: (§3)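 Sera were taken on days 0, 7 and 14 from C57BL/6 mice sensitized s.c. with emulsion containing OVA 200 μg ± adjuvant 0.3 μmol and footpad-challenged with OVA on day 7. OVA-specific IgG, IgG1, IgG2b and IgG2c were measured by ELISA with HRP-coupled anti-mouse secondaries. EC50 was taken from absorbance at 450 nm plotted against log serum concentration.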

For data set [15], the species on record is Mus musculus. The experiment in a line: Adjuvant activity in immunized C57BL/6 mouse assessed as footpad swelling at 0.3 umol treated with ovalbumin for 7 days followed by stimulation with OVA for 7 days measured 24 to 48 hrs post OVA challenge. Type of data set: functional.
Data set [16] is filed under the species Mus musculus. Description: Adjuvant activity in immunized C57BL/6 mouse assessed as increase in OVA-specific IgG2c production in serum at 0.3 umol treated with ovalbumin for 7 days followed by stimulation with OVA for 7 days and restimulation with OVA measured 24 to 48 hrs post OVA challenge relative to control. Type of data set: functional.
For data set [17], the species on record is Mus musculus. Description: Adjuvant activity in immunized C57BL/6 mouse assessed as increase in antigen specific IFNgamma production in spelnocytes at 0.3 umol treated with ovalbumin for 7 days followed by stimulation with OVA for 7 days and restimulation with OVA measured 24 to 48 hrs post OVA challenge. The class given is functional, cell-based. The essentials: (§4)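 C57BL/6 mice (8–12 wk) given s.c. oil-in-water emulsion (mineral oil/Tween-80/PBS 9:1:90) holding OVA 200 μg ± adjuvant 0.3 μmol; controls were OVA alone or no OVA. Footpad challenge with OVA 100 μg on day 7, spleens taken day 14. Splenocytes restimulated with OVA 10, 30 or 100 μg/mL. Cell number read at 450 nm after 3 h with a count reagent; IFN-γ and IL-17 measured by ELISA.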

Data set [18] is filed under the species Mus musculus. Description: Adjuvant activity in immunized C57BL/6 mouse assessed as increase in OVA-specific IgG1 production in serum at 0.3 umol treated with ovalbumin for 7 days followed by stimulation with OVA for 7 days and restimulation with OVA measured 24 to 48 hrs post OVA challenge relative to control. Type of data set: functional. The procedure, abridged:
as §3

The species entered for data set [19] is Mus musculus. Description: Adjuvant activity in immunized C57BL/6 mouse assessed as increase in OVA-specific IgG2b production in serum at 0.3 umol treated with ovalbumin for 7 days followed by stimulation with OVA for 7 days and restimulation with OVA measured 24 to 48 hrs post OVA challenge. Type of data set: functional.
For data set [20], the species on record is Mus musculus. The experiment in a line: Adjuvant activity in immunized C57BL/6 mouse assessed as increase in IL-17 production in spelnocytes at 0.3 umol treated with ovalbumin for 7 days followed by stimulation with OVA for 7 days and restimulation with OVA measured 24 to 48 hrs post OVA challenge. Type of data set: functional, cell-based. The procedure, abridged:
as §4

The source made the active and inactive calls. The calls are words filed in the database; no cut-off is given here.

Regarding `CCCCOc1ccc(C(=O)OC[C@H]2O[C@H](O[C@H]3O[C@H](COC(=O)c4ccc(OCCCC)cc4O)[C@@H](O)[C@H](O)[C@H]3O)[C@H](O)[C@@H](O)[C@@H]2O)c(O)c1`, the result (in data set [1]; in data set [3]; with BMDM [4]; in [7]; in data set [8]; in [10]) was inactive. In addition, the outcome with BMDM [11], with BMDM [12] and with BMDM [13] was inactive. In addition, the outcome in data set [2], in data set [5] and in data set [6] was Active. In addition, the Activity result in data set [9] is reported as “<= 0.1 EU/ml”.

For the compound `CCCCCCCCCCCCCCCCCCCCCC(=O)OC[C@H]1O[C@H](O[C@H]2O[C@H](COC(=O)CCCCCCCCCCCCCCCCCCCCC)[C@@H](O)[C@H](O)[C@H]2O)[C@H](O)[C@@H](O)[C@@H]1O`, the outcome (in [1]; in the data set filed under Mus musculus [14]; in the data set listed under Mus musculus [16]; in the data set filed under Mus musculus [18]; in [6]; in data set [7]) was Active. For the same compound, the outcome (in the data set filed under Mus musculus [19]; in [10]) was Active. The result in the data set listed under Mus musculus [15], in the data set listed under Mus musculus [17] and in the data set listed under Mus musculus [20] was inactive.
